ERp5 block – inhibitors of human ERp5. AID 651711. Q15084. 0.05% of 350,000 active. inhibition, % at 9.99 µM. ERp5 insulin aggregation, absorbance 650 nm, 90 min;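 active means mean replicate inhibition above about 25%, with every replicate also reaching it, limit read from the data, passing the limit was not always enough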
Target sequence (Q15084 whole entry, looked up): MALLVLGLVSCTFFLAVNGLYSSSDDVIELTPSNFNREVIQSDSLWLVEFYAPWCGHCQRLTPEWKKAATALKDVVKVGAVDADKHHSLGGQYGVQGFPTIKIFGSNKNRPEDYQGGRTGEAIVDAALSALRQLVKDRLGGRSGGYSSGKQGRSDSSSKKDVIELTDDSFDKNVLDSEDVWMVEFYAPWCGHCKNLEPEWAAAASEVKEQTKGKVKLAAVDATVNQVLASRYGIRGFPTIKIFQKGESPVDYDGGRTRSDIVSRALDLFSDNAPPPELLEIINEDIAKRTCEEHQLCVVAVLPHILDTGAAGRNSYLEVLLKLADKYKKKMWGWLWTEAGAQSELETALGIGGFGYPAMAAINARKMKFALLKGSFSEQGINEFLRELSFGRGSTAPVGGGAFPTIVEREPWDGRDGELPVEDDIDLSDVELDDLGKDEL
Cneo AK release – Cryptococcus neoformans lysis via adenylate kinase release | C. neoformans lysis, adenylate kinase release luminescence, 4 h; normalised: neutral wells 0, clomiphene wells 100 | lysis activity, % at 15 µM | 0.2% of 360,000 active;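 active means mean lysis activity across replicates of at least 80%, whatever share of replicates individually reach that level; inactive means mean lysis activity below 80%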
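Material – Cryptococcus neoformans yeast cells · Quantity – 5 × 10^6 yeast cells/mL · Buffer or medium – YPD medium · Compound – single dose · Timing – 4 h static compound exposure, 37 °C, read 1 h post-reagent · Signal – adenylate kinase release luminescence · Read-out basis – lysis from increased AK signal · Benchmarks – Clomiphene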
PvdQ acylase – P. aeruginosa PvdQ acylase inhibition. inhibition, % at 10 µM. purified PvdQ acylase, fluorescence plate reader. AID 488965. 0.063% of 340,000 active; in the data active means inhibition above about 30%, passing the limit was not always enough;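 further: 0% = vehicle neutral wells and 100% = reference inhibitor wells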
PDI inh – PDI (human) enzyme inhibition; P07237; PDI insulin aggregation turbidity, A650, 90 min; inhibition, % at 10 µM; 0.052% of 350,000 active;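 active means mean inhibition across replicates of 30% or more, whatever share of single replicates reach that level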
miR-122 sensor – inhibitors of miR-122 in Huh7 cells; Huh7 miR-122 Renilla luciferase sensor, 48 h; neutral wells = 0, positive control = 100; AID 602342; activation (reporter increase), % at 12.5 µM; 0.3% of 340,000 active;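 active means mean replicate activation score at least 90 and every replicate individually at or above 90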;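 further: higher luciferase means less miR-122 activity so hits act as miR-122 inhibitors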
PglD DTNB – PglD (C. jejuni) enzyme inhibition; AID 602405; inhibition, % at 12.5 µM; 0.098% of 360,000 active; purified PglD enzyme, DTNB colorimetric CoA detection; in the data active means inhibition above about 16%, passing the limit was not always enough
Numbers without * were called inactive; . = no result given; [ ] = remark or other dose. Sampled rows, rich in hits. Any-hit rate of the full collection: about 0.58%.

SMILES	ERp5 block	Cneo AK release	PvdQ acylase	PDI inh	miR-122 sensor	PglD DTNB
CN(C)S(=O)(=O)c1ccc2c(c1)nc(CCC(=O)NCC1CCCCC1)n2C	.	1	-1	12	164*	-2
O=C(Nc1cccc(-c2nc3ccccc3s2)c1)c1ccc2c(c1)OCO2	-6	-3	-8	-1	3	-6
CCCNC(=O)NC[C@H]1[C@@H](c2ccc(C3=CCCC3)cc2)[C@H](CO)N1C(=O)CC	4	-7	.	.	36[16.7 µM]	4
C[C@H](CO)N1C[C@H](C)[C@@H](CN(C)S(=O)(=O)c2ccccc2)Oc2ncc(C#CC3CCCCC3)cc2C1=O	-11	2	.	.	2[16.7 µM]	-1
COc1cccc(-c2cn(CC[C@@H]3CC[C@H](NC(C)=O)[C@H](CO)O3)nn2)c1	-5	0	.	.	.	-4
Nc1nonc1C(=O)N1CCCC1	2	-1	-7	-3	247*	-3
COCC#Cc1cnc2c(c1)C(=O)N([C@H](C)CO)C[C@H](C)[C@H](CN(C)Cc1ccccc1F)O2	7	-1	.	.	14[16.7 µM]	-1
C[C@H](CO)N1C[C@H](C)[C@@H](CN(C)S(=O)(=O)c2cn(C)cn2)OCCCC[C@H](C)Oc2ccc(NC(=O)C3CCCCC3)cc2C1=O	-9	-2	.	.	1[16.7 µM]	3
Nc1ccccc1C(=O)/C=C/c1ccc2c(c1)OCO2	1	-3	-2	5	.	3
CO[C@H]1CN(C)C(=O)c2cc(NC(=O)Nc3cccc(F)c3)ccc2OC[C@@H](C)N(C(=O)C2CC2)C[C@H]1C	.	-3	.	.	6[16.7 µM]	-2
O=C(c1ccncc1)N1C[C@H]2[C@@H](c3ccccc31)[C@@H](CO)N2Cc1ccc(F)cc1	-5	1	.	.	17[16.7 µM]	1
COc1cccc(S(=O)(=O)Nc2ccc3c(c2)OC[C@H](C)NC[C@@H](C)[C@H](OC)CN(C)C3=O)c1	-3	87*	.	.	-14[16.7 µM]	1
O=C(NC(=S)Nc1ccc(Br)cc1)C1CCC1	6	146*	15	3	8	4
COc1cc(-c2oc3cc(O)cc(O)c3c(=O)c2O[C@@H]2O[C@H](COC3O[C@@H](C)[C@H](O)[C@@H](O)[C@H]3O)[C@@H](O)[C@H](O)[C@H]2O)ccc1O (some centres not stated)	-2	5	4	56*	.	-2
CNC[C@@H]1OCCCC[C@H](C)Oc2ccc(NC(=O)Nc3ccc(F)cc3)cc2C(=O)N([C@@H](C)CO)C[C@H]1C	1	101*	.	.	11[16.7 µM]	1
COC(=O)c1cc(C)nc2c1C(=O)C(=O)C=C2N1CCOCC1	63*	2	5	2	.	1
CNC[C@H]1OCCCC[C@@H](C)Oc2ccc(NS(=O)(=O)c3ccc(Cl)cc3)cc2C(=O)N([C@H](C)CO)C[C@H]1C	-4	-3	.	.	-1[16.7 µM]	1
COCC(=O)N1C[C@@H](C)[C@H](OC)CN(C)C(=O)c2cc(NC(=O)c3ccccc3)ccc2OC[C@@H]1C	-1	-3	.	.	.	3
Cc1ccc(S(=O)(=O)N(CC(O)CN2CCOCC2)c2cccc([N+](=O)[O-])c2)cc1 (configuration not stated)	27*	1	-11	-1	10	0
CN1C(=O)c2cc(NC(=O)Cc3ccccc3)ccc2OC[C@@H]2O[C@H](CC(=O)NCC3CC3)CC[C@@H]21	-1	-2	.	.	233*[16.7 µM]	-1
COCC(=O)N1C[C@H](C)[C@@H](OC)CN(C)C(=O)c2ccc(NS(C)(=O)=O)cc2OC[C@@H]1C	-4	98*	.	.	.	-2
COc1ccc(/C=C/C(=O)c2ccc3c(c2)OCO3)c(OC)c1	-1	-4	-7	5	145*	-4
COc1ccc(NC(=O)Nc2cccc3c2O[C@@H](CN(C)C(=O)Nc2ccc(C(F)(F)F)cc2)[C@@H](C)CN([C@@H](C)CO)C3=O)cc1	.	-5	.	.	-4[16.7 µM]	-1
Cc1c(C)c(C)c(S(=O)(=O)NCCc2ccncc2)c(C)c1C	-7	0	-13	-11	-9	-1
CNC[C@@H]1OCCCC[C@@H](C)Oc2ccc(NS(=O)(=O)c3ccc(Cl)cc3)cc2C(=O)N([C@H](C)CO)C[C@H]1C	2	100*	.	.	32[16.7 µM]	-2
SMILES	ERp5 block	Cneo AK release	PvdQ acylase	PDI inh	miR-122 sensor	PglD DTNB
O=C(CSc1ncnc2c1cnn2-c1ccccc1)Nc1ccc2c(c1)OCO2	.	.	-6	-2	3	.
Cc1ccc(S(=O)(=O)Nc2ccc3c(c2)C(=O)N([C@H](C)CO)C[C@H](C)[C@@H](CN(C)S(=O)(=O)c2ccc(F)cc2)O3)cc1	-4	.	.	.	-5[16.7 µM]	.
O=C(NC1CCCCC1)c1cc([N+](=O)[O-])ccc1N1CCCCC1	.	.	6	-4	.	.
O=C(NC(=S)NCc1ccc2c(c1)OCO2)c1ccccc1	-3	44	-13	25	111*	1
COc1cc(/C=N/Nc2nc(N3CCCC3)nc(N3CCCC3)n2)ccc1O	.	2	13	-3	-31	-168
O=C(Nc1sc2c(c1CN1CCOCC1)CCC2)c1ccc(F)cc1	1	3	-7	3	0	1
CN(Cc1nc2ccccc2[nH]1)Cc1nc(CC2CC2)no1	-3	.	0	3	-1	.
COc1ccccc1C#Cc1ccc([C@@H]2[C@H]3CN(CCC(F)(F)F)CCCCN3[C@H]2CO)cc1	-1	81*	.	.	-5[16.7 µM]	5
COc1ccc(-c2ccc3c(c2)O[C@H](CN(C)C)[C@H](C)CN([C@@H](C)CO)S3(=O)=O)cc1	5	0	.	.	13[16.7 µM]	2
CNC[C@@H]1Oc2c(NS(=O)(=O)c3cccs3)cccc2C(=O)N([C@@H](C)CO)C[C@H]1C	3	86*	.	.	-3[16.7 µM]	-27
O=S(=O)(Nc1cccc(-n2cnnn2)c1)c1ccccc1	11	1	-2	8	13	-1
Cc1ccccc1S(=O)(=O)N1CC[C@@H]2[C@@H](CO)Nc3ccc(-c4cccc(F)c4)cc3[C@@H]21	0	0	.	.	88[16.7 µM]	-1
COc1ccc(S(=O)(=O)N(C)C[C@@H]2Oc3ccc(NC(=O)C4CC4)cc3C(=O)N([C@H](C)CO)C[C@H]2C)cc1	0	55	.	.	25[16.7 µM]	16*
O=C(COc1ccc2c(c1)C(=O)CC1(CCCCC1)O2)NCc1ccccc1	.	5	0	-1	220*	-4
COc1ccc(NC(=O)N(C)C[C@@H]2OCCCC[C@@H](C)Oc3ccc(NC(=O)Nc4ccc5c(c4)OCO5)cc3C(=O)N([C@@H](C)CO)C[C@H]2C)cc1	-1	88*	.	.	0[16.7 µM]	0
